Each block holds one compound with its values, some of them ahead of it.
Tests used:
[1] = target: T1, Alpha-1A adrenergic receptor (Homo sapiens) (UniProt P35348); assay: Efficacy as % of the maximal effect observed for nonselective agonist phenylephrine in rat-1 fibroblasts expressing human alpha1; type: functional
T1 sequence (whole entry): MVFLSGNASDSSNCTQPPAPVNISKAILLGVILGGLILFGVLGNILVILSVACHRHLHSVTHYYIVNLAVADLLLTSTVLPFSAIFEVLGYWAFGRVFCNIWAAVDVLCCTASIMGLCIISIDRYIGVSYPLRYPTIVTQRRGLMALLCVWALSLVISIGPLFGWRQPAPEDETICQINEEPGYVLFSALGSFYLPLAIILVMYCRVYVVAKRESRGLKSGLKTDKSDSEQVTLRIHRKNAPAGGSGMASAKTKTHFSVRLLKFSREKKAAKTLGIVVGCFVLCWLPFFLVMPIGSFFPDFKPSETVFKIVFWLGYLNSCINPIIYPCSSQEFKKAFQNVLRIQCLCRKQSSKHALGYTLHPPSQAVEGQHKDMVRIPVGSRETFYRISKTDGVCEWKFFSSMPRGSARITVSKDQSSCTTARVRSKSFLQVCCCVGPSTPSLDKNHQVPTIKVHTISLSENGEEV
In short: (§1)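 Rat-1 fibroblasts expressing human α1a/α1b/α1d, grown in DMEM with 10% heat-inactivated FBS and 0.6 mg/mL G418, plated 6000 cells/well and cultured 48 h at 37 °C. Loaded 2 h at 37 °C with Calcium Green (4 μM), 0.2% pluronic acid and 2.5 mM probenecid in HEPES buffer pH 7.4. FLIPR read at room temperature: 10 s baseline, then 50 s after compound. 11-point curves as % of 40 μM phenylephrine response, top concentration typically 5 μM.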

[2] = target: T2, Alpha-1D adrenergic receptor (Homo sapiens) (UniProt P25100); assay: (§2) Agonist potency at Alpha-1D adrenergic receptor assayed in rat-1 fibroblasts expressing human alpha1d; type: functional; in short: as §1
T2 sequence (whole entry): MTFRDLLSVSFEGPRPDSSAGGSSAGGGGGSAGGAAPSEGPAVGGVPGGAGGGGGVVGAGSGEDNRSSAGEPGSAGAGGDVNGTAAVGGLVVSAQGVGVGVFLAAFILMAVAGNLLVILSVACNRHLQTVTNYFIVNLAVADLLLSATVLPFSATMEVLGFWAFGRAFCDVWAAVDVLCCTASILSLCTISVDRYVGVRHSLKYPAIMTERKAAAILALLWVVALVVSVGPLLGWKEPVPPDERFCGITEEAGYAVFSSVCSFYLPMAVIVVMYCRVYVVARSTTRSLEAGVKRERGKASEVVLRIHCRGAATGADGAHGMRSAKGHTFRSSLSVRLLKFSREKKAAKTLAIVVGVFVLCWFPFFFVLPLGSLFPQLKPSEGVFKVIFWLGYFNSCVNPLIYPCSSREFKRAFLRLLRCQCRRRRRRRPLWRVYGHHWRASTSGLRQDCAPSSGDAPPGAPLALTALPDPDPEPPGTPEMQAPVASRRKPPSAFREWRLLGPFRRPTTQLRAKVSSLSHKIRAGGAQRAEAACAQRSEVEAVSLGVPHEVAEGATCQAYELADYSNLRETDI

[3] = target: T3, Alpha-2C adrenergic receptor (Homo sapiens) (UniProt P18825); assay: Agonist potency at Alpha-2C adrenergic receptor assayed in CHO cells expressing human Alpha-2C adrenergic receptor; type: functional, cell-based
T3 sequence (whole entry): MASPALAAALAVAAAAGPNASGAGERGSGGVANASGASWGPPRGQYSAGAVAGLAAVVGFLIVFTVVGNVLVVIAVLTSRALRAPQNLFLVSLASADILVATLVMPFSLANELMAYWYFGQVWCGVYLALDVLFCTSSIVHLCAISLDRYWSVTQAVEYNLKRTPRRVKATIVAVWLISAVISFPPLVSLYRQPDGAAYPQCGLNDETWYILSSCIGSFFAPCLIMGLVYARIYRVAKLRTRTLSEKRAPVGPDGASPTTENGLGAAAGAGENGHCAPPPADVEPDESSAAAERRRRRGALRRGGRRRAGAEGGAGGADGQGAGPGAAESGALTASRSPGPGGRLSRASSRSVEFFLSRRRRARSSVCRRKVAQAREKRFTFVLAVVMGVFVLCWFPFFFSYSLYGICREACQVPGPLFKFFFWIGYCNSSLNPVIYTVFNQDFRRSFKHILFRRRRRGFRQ

[4] = target: T4, Alpha-1B adrenergic receptor (Homo sapiens) (UniProt P35368); assay: Agonist potency at Alpha-1B adrenergic receptor assayed in rat-1 fibroblasts expressing human Alpha-1B adrenergic receptor; type: functional; in short: as §1
T4 sequence (whole entry): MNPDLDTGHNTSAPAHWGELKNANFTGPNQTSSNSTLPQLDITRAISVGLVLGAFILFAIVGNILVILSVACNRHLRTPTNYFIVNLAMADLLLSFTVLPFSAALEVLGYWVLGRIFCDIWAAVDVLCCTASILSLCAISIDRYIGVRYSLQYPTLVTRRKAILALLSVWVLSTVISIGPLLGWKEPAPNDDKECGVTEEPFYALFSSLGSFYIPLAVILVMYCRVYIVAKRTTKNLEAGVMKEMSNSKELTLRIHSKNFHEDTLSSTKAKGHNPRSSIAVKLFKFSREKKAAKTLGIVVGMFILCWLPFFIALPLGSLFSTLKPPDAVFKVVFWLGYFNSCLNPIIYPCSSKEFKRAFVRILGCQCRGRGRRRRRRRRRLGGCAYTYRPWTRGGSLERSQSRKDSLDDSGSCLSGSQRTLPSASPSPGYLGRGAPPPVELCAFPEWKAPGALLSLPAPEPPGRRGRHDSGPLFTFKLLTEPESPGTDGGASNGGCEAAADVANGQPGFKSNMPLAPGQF

[5] = target: T5, Alpha-1A adrenergic receptor (Homo sapiens, UniProt P35348); assay: Agonist potency at Alpha-1A adrenoceptors assayed in rat-1 fibroblasts expressing human Alpha-1A; type: functional; in short: as §1
T5 sequence (P35348 whole entry): T1 sequence (whole entry)

[6] = target: T6, Alpha-1D adrenergic receptor (Homo sapiens, UniProt P25100); assay: Agonist potency at Alpha-1D adrenergic receptor assayed in rat-1 fibroblasts; type: functional; in short: as §1
T6 sequence (P25100 whole entry): T2 sequence (whole entry)

[7] = target: T3, Alpha-2C adrenergic receptor (Homo sapiens); assay: Efficacy as percentage of the maximal effect observed for nonselective agonist UK-14304 in CHO cells expressing human Alpha-2A adrenergic receptor; type: functional, cell-based
In short: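 Human α2A receptor in CHO cells, cAMP assay. Cells were preincubated with compound or UK14304 for 30 min at 37 °C with IBMX 300 μM. […] Efficacy is relative to the UK14304 maximum.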

[8] = target: T5, Alpha-1A adrenergic receptor; assay: Agonist potency at Alpha-1 adrenergic receptor assayed in rat-1 fibroblasts expressing human Alpha-1A; type: functional
In short: (§3)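 Human α1a, α1b or α1d receptors expressed in Rat-1 fibroblasts (DMEM, 10% heat-inactivated FBS, 0.6 mg/mL G418). Cells were plated at 6000/well and grown 48 h at 37 °C. They were loaded 2 h at 37 °C with Calcium Green (4 μM), pluronic acid 0.2% and probenecid 2.5 mM in HEPES buffer pH 7.4, then read by FLIPR at room temperature: 10 s baseline, 50 s after compound. 11-point curves were expressed as % of the 40 μM phenylephrine response; top concentration typically 5 μM.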

[9] = target: T6, Alpha-1D adrenergic receptor; assay: as §2; type: functional; in short: as §3
[10] = target: T7, Alpha-1B adrenergic receptor (Homo sapiens, UniProt P35368); assay: Agonist potency at alpha-1b adrenoceptors assayed in rat-1 fibroblasts expressing human Alpha-1B adrenergic receptor; type: functional; in short: as §3
T7 sequence (P35368 whole entry): T4 sequence (whole entry)

Structure (SMILES): CS(=O)(=O)c1c(F)cccc1NCC1=NCCN1
Max [1]: 93%

pEC5 [2]: < 4
pEC5 [3]: 5.5
pEC5 [4]: < 4
Structure (SMILES): CCCS(=O)(=O)c1ccccc1NCC1=NCCN1

EC50 [5]: 4.57 nM
EC50 [6]: 8.91 nM
Structure (SMILES): CSc1ccccc1NCC1=NCCN1

Structure (SMILES): CC(C)S(=O)(=O)c1ccccc1NCC1=NCCN1
Max [7]: 14%

EC50 [8]: 56.2 nM
EC50 [9]: > 100000 nM
Structure (SMILES): CS(=O)(=O)c1ccccc1NCC1=NCCN1

Structure (SMILES): CS(=O)(=O)c1cc(Cl)ccc1NCC1=NCCN1
EC50 [10]: > 100000 nM

Structure (SMILES): C[S+]([O-])c1ccccc1NCC1=NCCN1 (configuration not stated)
EC50 [8]: 490 nM
EC50 [9]: > 100000 nM

— ChEMBL document CHEMBL1135421, “2-(Anilinomethyl)imidazolines as alpha1 adrenergic receptor agonists: the discovery of alpha1a subtype selective 2'-alkylsulfonyl-substituted analogues” (J Med Chem, 2002)
